# ChEMBL document CHEMBL2093137, “WHO-TDR NTD Screening”
# Key:
# Schistosoma mansoni [1] = experiment: (§1) WHO-TDR: Schistosomiasis; format: functional, organism-based
# How it was run: (§2)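 In this whole-organism assay, larval and/or adult worms of Schistosoma mansoni (Puerto Rican strain) were exposed to compounds from a diverse Life Chemicals library of 10,000 members. A reference drug served as positive control. Activity is stated as percent inhibition and IC50.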
# Leishmania infantum = experiment: WHO-TDR: Leishmaniasis; format: functional, organism-based, Mus musculus; details: Macrophage
# How it was run: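 Whole-organism screen of a 10,000-compound diverse library from Life Chemicals, filtered for drug-likeness and reactive groups, against intracellular amastigotes of Leishmania infantum MHOM/MA(BE)/67 in murine peritoneal macrophage host cells. The assay followed previously published standard procedures, with a reference drug as positive control. Antiparasitic potency is reported as IC50.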
# Schistosoma mansoni [2] = experiment: as §1; format: functional; set-up: concentration or dose not given beside the values; how it was run: as §2
# Onchocerca lienalis = experiment: (§3) WHO-TDR: Onchocerciasis; format: functional; set-up: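 at 12.5 µM on microfilariae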
# How it was run: (§4)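 Microfilariae of Onchocerca ochengi or Onchocerca lienalis, animal pathogens standing in for the human parasite, were exposed to compounds in a whole-organism screen. The compounds came from a 10,000-compound diverse Life Chemicals library filtered for drug-likeness and reactive groups. Results are expressed as percent inhibition and IC50.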
# Plasmodium falciparum K1 = experiment: WHO-TDR: Malaria; format: functional, organism-based, Homo sapiens; details: Erythrocyte
# How it was run: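 Whole-organism screen of a 10,000-compound diverse library from Life Chemicals, filtered for drug-likeness and reactive groups, against intra-erythrocytic Plasmodium falciparum K1 strain in human red blood cells. The assay followed previously published standard procedures, with a reference drug as positive control. Antiplasmodial potency is reported as IC50.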
# Trypanosoma cruzi = experiment: WHO-TDR: Chagas disease; format: functional, organism-based, Homo sapiens; details: MRC5
# How it was run: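 Intracellular amastigotes of the Trypanosoma cruzi Tulahuen CL2 beta-galactosidase strain, grown in MRC-5SV2 human lung fibroblast host cells, were tested in a whole-organism screen. The compounds came from a 10,000-member diverse Life Chemicals library that had been filtered for drug-likeness and reactive groups. Previously published standard procedures were followed, with a reference drug as positive control, and potency is reported as IC50.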
# [3] = tested on: Trypanosoma brucei brucei; experiment: WHO-TDR: Human African Trypanosomiasis (HAT); format: functional, organism-based; details: Squib-427
# How it was run: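 Whole-organism screen of a 10,000-compound diverse library from Life Chemicals, filtered for drug-likeness and reactive groups, against bloodstream forms of Trypanosoma brucei Squib 427 strain. The assay followed previously published standard procedures, with reference drugs as positive controls. Antiparasitic potency is reported as IC50.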
# [4] = WHO-TDR: Cytotoxicity; format: toxicity, cell-based; details: human, MRC5 cells
# Onchocerca ochengi = experiment: as §3; format: functional; set-up: concentration or dose not given beside the values; how it was run: as §4;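 further: at 12.5 µM on microfilariae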
# Brugia malayi [5] = experiment: (§5) WHO-TDR: Lymphatic Filariasis; format: functional; set-up: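 tested at 10 µM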
# How it was run: (§6)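 In a whole-organism assay, Brugia malayi microfilariae were screened against a diverse Life Chemicals library that had been filtered for drug-likeness and reactive groups. That library comprised 10,000 compounds. Activity is expressed as percent inhibition and as IC50.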
# Brugia malayi [6] = experiment: as §5; format: functional, organism-based; how it was run: as §6
# Brugia malayi [7] = experiment: as §5; format: functional; set-up: concentration or dose not given beside the values; how it was run: as §6; remark: listed apart in the source
Structure (SMILES),IC50 (Schistosoma mansoni [1]),IC50 (Leishmania infantum) [µg/mL],% Inhibition (Schistosoma mansoni [2]) [%],% Inhibition (Onchocerca lienalis) [%],IC50 (Plasmodium falciparum K1) [µg/mL],IC50 (Trypanosoma cruzi) [µg/mL],IC50 [3] [µg/mL],IC50 [4] [µg/mL],% Inhibition (Onchocerca ochengi) [%],% Inhibition (Brugia malayi [5]) [%],IC50 (Brugia malayi [6]) [µM],% Inhibition (Brugia malayi [7]) [%]
CCN(CC)c1cc(C)nc(Nc2ccc(NC(=O)c3cccs3)cc2)n1,4.7 µM,3.7,100,-1,0.378,0.295,0.472,2.96,–,–,–,–
O=C(NCc1nnnn1-c1ccc(Cl)cc1)C1c2ccccc2Oc2ccccc21,6.6 µM,> 12.5,100,0,> 12.5,> 12.5,> 12.5,> 12.5,–,–,–,–
COC(=O)c1sc(-c2ccccc2)cc1NC(=O)CCS(=O)(=O)c1ccccc1,8.2 µM,> 9.7,100,13.3,> 9.7,> 9.7,> 9.7,> 9.7,–,–,–,–
O=C(c1ccccc1F)N1CCN(c2ccc(-c3ccccn3)nn2)CC1,2.36 µg/mL,> 10.9,100,–,0.396,0.375,1.59,2.77,100,33.33,–,–
COc1cc(OC)cc(C(=O)N(CCCN(C)C)c2nc3c(C)c(C)ccc3s2)c1,5.7 µM,4.51,100,0,1.13,4.66,0.456,2.84,–,–,–,–
O=C(NCCOc1ccc2nnc(-c3ccccc3)n2n1)c1ccccc1C(F)(F)F,3.38 µg/mL,> 12.8,100,–,> 12.8,> 12.8,> 12.8,> 12.8,0,33.33,–,–
CN(CC1CCCO1)S(=O)(=O)c1ccc(C(=O)Nc2cccc(-c3nc4ccccc4o3)c2)cc1 (stereo not given),7.4 µM,4.66,100,13.3,> 8.86,> 8.86,4.38,> 8.86,–,–,–,–
Cc1nc(-c2ccccc2)sc1C(=O)Nc1cccc(-c2cn3c(n2)SCC3)c1,2.7 µM,4.07,100,0,10.4,10.5,> 12.6,8.81,–,–,–,–
CCOC(=O)c1oc2ccccc2c1NC(=O)c1cc(C)no1,2.21 µg/mL,> 9.43,100,–,> 9.43,> 9.43,> 9.43,> 9.43,0,20,–,–
O=C(CCC1CCCCC1)N1CCN(c2ccc(-c3cccnc3)nn2)CC1,3.15 µg/mL,> 11.4,100,–,6.4,4.89,> 11.4,> 11.4,50,33.33,–,–
O=S(=O)(c1ccccc1Cl)N1CCN(c2ccc(-c3ccco3)nn2)CC1,2.79 µg/mL,> 12.1,100,–,> 12.1,> 12.1,> 12.1,> 12.1,0,0,–,–
COc1ccc(Cl)cc1C(=O)NCCOc1ccc2nnc(-c3ccc(F)cc3)n2n1,3.58 µg/mL,4.29,100,–,> 13.3,> 13.3,> 13.3,> 13.3,0,33.33,–,–
CCCCc1ccc(NC(=O)CSc2nccn2-c2ccccc2)cc1,–,> 11,0,0,> 11,3.22,> 11.7,> 11,–,100,4.31,25
O=C(CCS(=O)(=O)c1ccccc1)N(CCCN1CCOCC1)c1nc2ccccc2s1,–,5.81,0,9.31,> 15.3,8.52,4.9,2.88,–,100,6.05,60
O=C(Nc1nc2c(s1)CSc1ccccc1-2)C1CCCN1S(=O)(=O)c1cccs1 (stereo not given),–,4.5,100,93,3.71,0.5,0.45,1.88,–,100,5.19,0
COc1ccc(-c2nnc(NC(=O)c3ccc(S(=O)(=O)N4CC(C)OC(C)C4)cc3)o2)c(OC)c1 (stereo not given),–,4.88,0,66.7,10.6,4.91,> 15.1,> 15.1,–,100,3.22,25
O=C(COc1ccc(Cl)cc1Cl)Nc1nnc(C23CC4CC(CC(C4)C2)C3)s1,–,4.26,0,0,> 13.2,> 13.2,> 13.2,> 13.2,–,100,1.49,0
COc1ccc(C(=O)Nc2nnc(SCC(=O)Nc3cc(C(F)(F)F)ccc3Cl)s2)cc1OC,–,> 16,0,26.67,> 16,> 16,> 16,> 16,–,100,5.95,0
O=C(Cc1csc(NC(=O)C2CCC(=O)N2)n1)NCc1ccccn1 (stereo not given),2.48 µg/mL,> 10.8,100,–,> 10.8,> 10.8,> 10.8,> 10.8,0,20,–,–
C#CCn1/c(=N\C(=O)c2cc(C)no2)sc2cc(S(N)(=O)=O)ccc21,3.16 µg/mL,> 11.3,100,–,> 11.3,> 11.3,> 11.3,> 11.3,0,0,–,–
